Laboratory results: ChEMBL document CHEMBL1151423, “Pharmacokinetics-pharmacodynamics of gatifloxacin in a lethal murine Bacillus anthracis inhalation infection model” (Antimicrob Agents Chemother, 2007)
≈ marks a conversion by molar mass, not a printed value.

Legend:
[1] = tested on: Bacillus anthracis; test: Antimicrobial activity against Bacillus anthracis Ames after 18 hrs by microdilution method; format: functional
[2] = Half life in human; format: ADME, organism-based; settings: in vivo
[3] = Ratio of AUC (0 to 24 hrs) for Staphylococcus infected patient to MIC for Staphylococcus; format: functional
[4] = tested on: Mus musculus; test: Apparent distribution clearance in mouse at 10 to 100 mg/kg, ip; format: ADME, organism-based; design: dose 10-100 mg/kg, route intraperitoneal; settings: in vivo
How it was run: (§1)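 Mice, three groups, each received a single intraperitoneal gatifloxacin dose of 10, 50 or 100 mg/kg. Sera were taken by exsanguination under anaesthesia from three mice per group at 0.25–12 h post-dose and stored at −70°C. Levels were measured by bioassay (S. aureus ATCC 29213 indicator; standard curve in control mouse serum) in triplicate, detection range 0.12–64 μg/ml. Pooled data were fitted by maximum likelihood to a two-compartment model with first-order absorption and lag time.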

[5] = Half life in mouse at 10 to 100 mg/kg, ip; format: ADME, organism-based; design: dose 10-100 mg/kg, route intraperitoneal; settings: in vivo; how it was run: as §1
[6] = tested on: Mus musculus; test: Tlag in mouse at 10 to 100 mg/kg, ip; format: ADME, organism-based; design: dose 10-100 mg/kg, route intraperitoneal; settings: in vivo; how it was run: as §1
[7] = Apparent total clearance in mouse at 10 to 100 mg/kg, ip; format: ADME, organism-based; design: dose 10-100 mg/kg, route intraperitoneal; settings: in vivo, read-out: CLt/F (converted); how it was run: as §1
[8] = tested on: Mus musculus; test: Apparent peripheral volume of distribution in mouse at 10 to 100 mg/kg, ip; format: ADME, organism-based; design: dose 10-100 mg/kg, route intraperitoneal; settings: in vivo; how it was run: as §1
[9] = tested on: Mus musculus; test: Apparent volume of distribution with respect to the bioavailability in mouse at 10 to 100 mg/kg, ip; format: ADME, organism-based; settings: in vivo; how it was run: as §1
[10] = Ratio of AUC (0 to 24 hrs) for Enterococcus infected patient to MIC for Enterococcus; format: functional
[11] = Ratio of AUC (0 to 24 hrs) for Staphylococcus aureus infected ICR/Swiss mouse model to MIC for Staphylococcus aureus; format: functional
[12] = Apparent total clearance in human; format: ADME, organism-based; settings: in vivo, read-out: CLt/F (converted)

## COc1c(N2CCNC(C)C2)c(F)cc2c(=O)c(C(=O)O)cn(C3CC3)c12 (configuration not stated) [GATIFLOXACIN]
[1]
  MIC: 0.125 µg/mL (≈ 0.333 µM)
[2]
  half-life: 9 h
[3]
  Ratio: 85
[4]
  CLd/F: 128 mL/min/kg
[5]
  half-life: 0.6 h
[6]
  Tlag: 0.23 h
[7]
  CL/F: 45 mL/min/kg
[8]
  Vp/F: 1.6 L/kg
[9]
  Vc/F: 0.2 L/kg
[10]
  Ratio: 85
[11]
  Ratio: 83
[12]
  CL/F: 1.67 mL/min/kg
